Test results published in ChEMBL document CHEMBL2169835, “Flavonoid dimers as novel, potent antileishmanial agents” (J Med Chem, 2012).
Activity calls are given as the source filed them. The rule behind the calls is not given here.

Tests used:
[1] = Therapeutic index, ratio of IC50 for rat L6 cells to IC50 for Leishmania donovani; format: cell-based; conditions: L6 cells (cytotoxicity) versus Leishmania donovani, read-out: Ratio IC50
L6 = assay: Cytotoxicity against rat L6 cells; format: cell-based
Leishmania donovani [2] = assay: Antimicrobial activity against axenically grown Leishmania donovani amastigotes; format: functional, organism-based
Leishmania donovani [3] = assay: Selectivity ratio of IC50 for Leishmania donovani promastigote to IC50 for SSG-resistant Leishmania donovani 39 amastigote infected in mouse peritoneal macrophages; format: functional
[4] = Cytotoxicity against mouse Peritoneal macrophages cells after 72 hrs by MTS assay; format: cell-based; conditions: Peritoneal macrophage cell
Method in brief: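 Primary mouse peritoneal elicited macrophages were seeded at 2 × 10^4 cells per well in DMEM with 10% heat-inactivated FBS. They were exposed to graded doses for 72 h at 37 °C in 5% CO2. Survival was read by MTS/PMS tetrazolium reduction (OD 490 nm) relative to untreated control. The IC50 was the concentration halving OD. Results are mean ± SEM of 1–4 independent experiments.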

Leishmania donovani [5] = assay: Antimicrobial activity against wild-type Leishmania donovani AG83 promastigote assessed as inhibition of parasite growth after 72 hrs by MTS assay; format: functional, organism-based; conditions: AG83, 72 h
Method in brief: (§1)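 Promastigotes were grown in Schneider's medium pH 6.9 with 10% heat-inactivated FBS at 27 °C, seeded at 1 × 10^5 per well, and exposed to serial concentrations for 72 h at 27 °C. Compounds were in DMSO (≤1% final) or water. MTS:PMS (20:1) was added for 4 h, then OD490 was read.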

[6] = Therapeutic index, ratio of IC50 for mouse PEM cells to IC50 for wild-type Leishmania donovani AG83 promastigote; format: cell-based; conditions: read-out: Ratio IC50
Method in brief: (§2)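 Index is PEM cytotoxicity IC50 over promastigote IC50. For PEM, cells were seeded at 2 × 10^4 per well in supplemented DMEM, given graded doses for 72 h at 37 °C, 5% CO2, and read by MTS survival.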

Leishmania donovani [7] = assay: Antimicrobial activity against SSG-resistant Leishmania donovani 39 promastigote assessed as inhibition of parasite growth after 72 hrs by MTS assay; format: functional, organism-based; conditions: Leishmania donovani, 39, 72 h
Method in brief: as §1, with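 “read. Survival was % of untreated control; IC50 = concentration halving OD; N = 1−4.” for “read.”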

[8] = Therapeutic index, ratio of IC50 for mouse Peritoneal macrophages to IC50 for SSG-resistant Leishmania donovani 39 promastigote; conditions: read-out: Ratio IC50; method in brief: as §2
[9] = Therapeutic index, ratio of IC50 for mouse Peritoneal macrophages to IC50 for pentamidine-resistant Leishmania donovani AG83PentR50 promastigote; conditions: read-out: Ratio IC50; method in brief: as §2
[10] = Therapeutic index, ratio of IC50 for mouse Peritoneal macrophages to IC50 for SSG-resistant Leishmania donovani 39 amastigote infected in mouse peritoneal macrophages; conditions: read-out: Ratio IC50
RAW264.7 = assay: Cytotoxicity against mouse RAW264.7 cells after 72 hrs by MTS assay; format: cell-based; conditions: RAW264.7, 72 h
Method in brief: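 RAW 264.7 murine macrophage line was plated at 1 × 10^4 cells per well in supplemented DMEM. Cells received a graded compound series for 72 h at 37 °C, 5% CO2, with a maximum of 1% DMSO. Viability was measured by MTS with PMS coupling at OD 490 nm, as percent of untreated control. The IC50 was the concentration reducing OD by half, given as mean ± SEM, N = 1–4.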

Leishmania donovani [11] = assay: Antimicrobial activity against SSG-resistant Leishmania donovani 39 amastigote infected in mouse peritoneal macrophages assessed as inhibition of parasite growth after 72 hrs by Giemsa staining method; format: functional, organism-based; conditions: Leishmania donovani, 39, 72 h
Method in brief: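 Mouse peritoneal elicited macrophages were seeded on coverslips at 1 × 10^5 cells per well in DMEM with 10% heat-inactivated FBS and left to attach overnight. They were infected overnight with late-log Ld39 promastigotes (parasite:macrophage 20:1) at 37 °C, 5% CO2, then washed. Compounds were applied for 72 h at 37 °C. Giemsa-stained amastigotes per 100 macrophages gave IC50; N = 1−3.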

Leishmania donovani [12] = assay: Antimicrobial activity against pentamidine-resistant Leishmania donovani AG83PentR50 promastigote assessed as inhibition of parasite growth after 72 hrs by MTS assay; format: functional, organism-based; conditions: AG83PentR50, 72 h
Method in brief: as §1, with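 “read. Survival was % of untreated control; IC50 = concentration halving OD; N = 1−4.” for “read.”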

Leishmania donovani [13] = assay: Selectivity ratio of IC50 for compound-resistant Leishmania donovani AG83PentR50 promastigote to IC50 for wild-type Leishmania donovani AG83 promastigote; format: functional
Leishmania donovani [14] = assay: Ratio of isoginkgetin IC50 to compound IC50 for axenically grown Leishmania donovani amastigotes; format: functional
Leishmania donovani [15] = assay: Antimicrobial activity against SSG-resistant Leishmania donovani 39 amastigote infected in mouse peritoneal macrophages assessed as inhibition of parasite growth at 5 uM after 3 days by Giemsa staining method; format: functional, organism-based
Method in brief: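 Coverslip-grown peritoneal macrophages were infected 24 h at 37 °C with late-log Ld39 promastigotes (20:1), washed, then exposed to 5 μM compound for 3 days at 37 °C, with a DMSO solvent control. Giemsa staining was scored as percentage of macrophages infected and amastigotes per 100 macrophages.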

IC50 (Leishmania donovani [2]) [µM]	Compound	selectivity ratio [1]	IC50 (L6) [µM]	Ratio IC50 (Leishmania donovani [3])	IC50 [4] [µM]	IC50 (Leishmania donovani [5]) [µM]	selectivity ratio [6]	IC50 (Leishmania donovani [7]) [µM]	selectivity ratio [8]	selectivity ratio [9]	selectivity ratio [10]	IC50 (RAW264.7) [µM]	IC50 (Leishmania donovani [11]) [µM]	IC50 (Leishmania donovani [12]) [µM]	Ratio IC50 (Leishmania donovani [13])	Ratio IC50 (Leishmania donovani [14])	inhibition (Leishmania donovani [15])
1.9	COc1ccc(-c2cc(=O)c3c(O)cc(O)c(-c4cc(-c5cc(=O)c6c(O)cc(O)cc6o5)ccc4OC)c3o2)cc1 [ISOGINKGETIN]	5.8	11	–	–	–	–	–	–	–	–	–	–	–	–	–	–
–	O=c1c(O)c(-c2ccc(O)c(O)c2)oc2cc(O)cc(O)c12 [QUERCETIN]	–	–	17	> 100	103	> 1	> 100	> 1	> 1.4	> 16.7	95.6	6	69.6	–	–	–
–	O=c1cc(-c2ccc(O)c(O)c2)oc2cc(O)cc(O)c12 [LUTEOLIN]	–	–	12	77.7	114	0.7	89	0.9	0.9	10.1	43.2	7.7	90.9	–	–	–
–	sodium stibogluconate	–	–	11	–	–	–	–	–	–	–	–	–	–	–	–	–
–	N=C(N)c1ccc(OCCCCCOc2ccc(C(=N)N)cc2)cc1 [PENTAMIDINE]	–	–	–	30.4	13.9	2.2	5.3	5.7	0.6	< 1	30	> 30	54.8	3.9	–	–
–	O=c1cc(-c2ccc(OCCOCCN(CCOCCOc3ccc(-c4cc(=O)c5ccccc5o4)cc3)Cc3ccncc3)cc2)oc2ccccc12	–	–	–	> 88	0.2	> 440	0.21	> 419	> 677	> 140	> 100	0.63	0.13	–	3	Active
